Laboratory results: ChEMBL document CHEMBL4312027, “Synthesis, characterization, and biological activity of a triphenylphosphonium-containing imidazolium salt against select bladder cancer cell lines” (Eur J Med Chem, 2020)
Calls of active or inactive are those of the source. The rule behind the calls is not given here.

Key:
[1] = tested on: RT-4; test: Growth inhibition of human RT4 cells measured after 1 hr by Celltiter-Glo luminescent cell viability assay; type: functional; details: RT-4, 1 h
Procedure, shortened: (§1)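 Cells seeded 10000/well, 24 h, then exposed in ATCC-recommended medium to 62.5–2000 μM (two-fold steps) or vehicle for the set time (5–60 min), then normal medium. After 24 h, plates equilibrated 30 min at room temperature, CellTiter-Glo added, 2 min at room temperature, luminescence read. Survival relative to vehicle control; quadruplicate.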

[2] = tested on: COLO 205; test: Growth inhibition of human COLO205 cells assessed as growth percent at 10 uM incubated for 48 hrs by sulforhodamine B assay relative to control; type: functional; details: COLO 205, 48 h, read-out: Activity
[3] = tested on: RT-112; test: Cytotoxicity against human RT112 cells assessed as cellular fragmentation at 250 to 500 uM incubated for 1 hr and measured at 24 hrs after treatment; type: functional, cell-based
[4] = tested on: Hs-578T; test: Growth inhibition of human Hs 578T cells assessed as growth percent at 10 uM incubated for 48 hrs by sulforhodamine B assay relative to control; type: functional; details: read-out: Activity
[5] = tested on: NCI-H322M; test: Growth inhibition of human NCI-H322M cells assessed as growth percent at 10 uM incubated for 48 hrs by sulforhodamine B assay relative to control; type: functional; details: read-out: Activity
[6] = tested on: LOX IMVI; test: Growth inhibition of human LOXIMVI cells assessed as growth percent at 10 uM incubated for 48 hrs by sulforhodamine B assay relative to control; type: functional; details: read-out: Activity
[7] = tested on: Mus musculus; test: (§2) Induction of urothelium exfoliation in anesthetized female mouse model assessed as decrease in urothelial cell height at 750 to 1500 uM administered via intravesical instillation after bladder evacuation treated for 1 hr followed by repetition of the treatment after 24 hrs and measured at 24 hrs after final treatment by hematoxylin and eosin staining based analysis; type: organism-based; details: in vivo, other
Procedure, shortened: (§3)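 Female mice anesthetized, 1–3% isoflurane. Bladder evacuated, then 100 μL of 750 or 1500 μM in 10% DMSO/PBS (or vehicle) instilled by 24G angiocatheter. Catheter left in place for a 1 h dwell. Repeated after 24 h; mice sacrificed 24 h after final dose. Bladder histology read for urothelial height and layers.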

[8] = tested on: HCT-15; test: Growth inhibition of human HCT15 cells assessed as growth percent at 10 uM incubated for 48 hrs by sulforhodamine B assay relative to control; type: functional; details: HCT-15, 48 h, read-out: Activity
[9] = tested on: HOP-92; test: Growth inhibition of human HOP92 cells assessed as growth percent at 10 uM incubated for 48 hrs by sulforhodamine B assay relative to control; type: functional; details: HOP-92, 48 h, read-out: Activity
[10] = tested on: UMUC3; test: Growth inhibition of human UM-UC-3 cells measured after 1 hr by Celltiter-Glo luminescent cell viability assay; type: functional; details: UMUC3, 1 h; procedure, shortened: as §1
[11] = tested on: SK-MEL-28; test: Growth inhibition of human SK-MEL-28 cells assessed as growth percent at 10 uM incubated for 48 hrs by sulforhodamine B assay relative to control; type: functional; details: SK-MEL-28, 48 h, read-out: Activity
[12] = tested on: KM12; test: Growth inhibition of human KM12 cells assessed as growth percent at 10 uM incubated for 48 hrs by sulforhodamine B assay relative to control; type: functional; details: KM12, 48 h, read-out: Activity
[13] = tested on: NCI/ADR-RES; test: Growth inhibition of human NCI/ADR-RES cells assessed as growth percent at 10 uM incubated for 48 hrs by sulforhodamine B assay relative to control; type: functional; details: read-out: Activity
[14] = tested on: UACC-62; test: Growth inhibition of human UACC62 cells assessed as growth percent at 10 uM incubated for 48 hrs by sulforhodamine B assay relative to control; type: functional; details: UACC-62, 48 h, read-out: Activity
[15] = tested on: UO-31; test: Growth inhibition of human UO31 cells assessed as growth percent at 10 uM incubated for 48 hrs by sulforhodamine B assay relative to control; type: functional; details: UO-31, 48 h, read-out: Activity
[16] = Toxicity in anesthetized BBN-induced bladder tumor mouse model assessed as cleaved caspase 3 level in tumor adjacent normal […] at 1500 uM administered via intravesical instillation treated for 1 hr administered as 2 doses at 24 hrs interval and measured at 24 hrs after final treatment by hematoxylin and eosin staining based immunohistochemical analysis; details: in vivo, other
Procedure, shortened: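 Bladder tumors induced with 0.05% BBN in drinking water and confirmed by excretory μCT urography. Anesthetized (isoflurane) mice given intravesical 1500 μM or vehicle by catheter. Two 1 h doses 24 h apart. Females received 100 μL in 10% DMSO/PBS; males received doubled concentration in 50 μL of 20% DMSO/PBS. Bladder immunohistology for cleaved caspase-3.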

[17] = tested on: SW780; test: Growth inhibition of human SW780 cells measured after 1 hr by Celltiter-Glo luminescent cell viability assay; type: functional; details: SW780, 1 h; procedure, shortened: as §1
[18] = tested on: Mus musculus; test: as §2, with “effect on” for “decrease in”, “layer thickening” for “cell height”; type: organism-based; details: in vivo, other; procedure, shortened: as §3
[19] = tested on: RT-112; test: Induction of apoptosis in human RT112 cells assessed as increase in PARP cleavage at 500 uM incubated for 1 hr and measured immediately after treatment by Western blot analysis; type: functional, cell-based
Procedure, shortened: (§4)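 RT112 seeded 300,000/well; after 24 h, 250 or 500 μM or vehicle. Cells plus floating debris harvested immediately or 24 h after treatment, lysed in RIPA with protease inhibitors. About 30 μg protein heated 10 min at 95 °C with DTT, run on SDS-PAGE. Immunoblotted for PARP and caspase 9, Ran as loading control, ECL detection.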

[20] = tested on: 5637; test: Growth inhibition of human 5637 cells measured after 1 hr by Celltiter-Glo luminescent cell viability assay; type: functional; details: Homo sapiens, 5637, 1 h
Procedure, shortened: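 Seeded at 10000 cells/well and grown 24 h, then exposed to 62.5–2000 μM (two-fold steps) or vehicle in growth medium for 1 h. Medium was replaced with normal medium for 24 h before CellTiter-Glo luminescence was read. Survival was expressed relative to vehicle, with quadruplicate wells, and GI50 was calculated.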

[21] = tested on: J82; test: Cell cycle arrest in human J82 cells assessed as increase in cell accumulation at sub-G1 phase at 250 to 500 uM incubated for 1 hr measured after culturing in normal medium for 24 hrs by propidium iodide/RNase staining based FACScan flow cytometry analysis; type: functional
Procedure, shortened: (§5)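 Seeded at 300,000 cells/well in triplicate per treatment; 24 h later exposed to 250 or 500 μM or vehicle for 1 h. After 24 h in normal media, media plus cells were collected, washed, fixed in cold 70% ethanol (4 °C, 30 min), treated with phosphate citric acid buffer, stained with PI/RNase and gated for sub-G1 by flow cytometry.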

[22] = tested on: RT-112; test: Cell cycle arrest in human RT112 cells assessed as cell accumulation at sub-G1 phase at 500 uM incubated for 1 hr measured after culturing in normal medium for 24 hrs by propidium iodide/RNase staining based FACScan flow cytometry analysis; type: functional; procedure, shortened: as §5
[23] = tested on: SF-295; test: Growth inhibition of human SF295 cells assessed as growth percent at 10 uM incubated for 48 hrs by sulforhodamine B assay relative to control; type: functional; details: SF-295, 48 h, read-out: Activity
[24] = tested on: HT-29; test: Growth inhibition of human HT-29 cells assessed as growth percent at 10 uM incubated for 48 hrs by sulforhodamine B assay relative to control; type: functional; details: HT-29, 48 h, read-out: Activity
[25] = tested on: RT-112; test: Induction of apoptosis in human RT112 cells assessed as caspase 9 cleavage at 500 uM incubated for 1 hr and measured immediately after treatment by Western blot analysis; type: functional, cell-based; procedure, shortened: as §4

In the case of `[Br-].[Br-].c1ccc([P+](CCCc2n(Cc3ccc4ccccc4c3)c3ccccc3[n+]2Cc2ccc3ccccc3c2)(c2ccccc2)c2ccccc2)cc1`, the GI50 [1] is reported as 150 µM, the growth at 10 µM [2] is reported as 44.7% and the Activity [3] is reported as “Active”. For the same molecule, the growth at 10 µM [4] was 68.6%, the growth at 10 µM [5] was 63.8% and the growth at 10 µM [6] was 13.8%. The Activity [7] was “Non-Toxic”, the growth at 10 µM [8] was 85.5% and the growth at 10 µM [9] was 46.3%. It also gave a GI50 [10] of 80 µM, a growth at 10 µM [11] of 37.1% and a growth at 10 µM [12] of 32.2%. The growth at 10 µM [13] was 83.7%, the growth at 10 µM [14] was 37.8% and the growth at 10 µM [15] was 61.2%. The Activity [16] was “Non-Toxic”, the GI50 [17] was 200 µM and the Activity [18] was “Non-Toxic”. For the same molecule, the Activity [19] was “Active”, the GI50 [20] was 200 µM and the Activity [21] was “Active”. For the same molecule, the Activity [22] was “inactive”, the growth at 10 µM [23] was 41.1% and the growth at 10 µM [24] was 23.9%. The Activity [25] was “inactive”.
